Measured values from different studies.
Protocols differ between the studies behind these lines.
Palmitoyl-protein thioesterase 1: Palmitoyl-protein thioesterase 1 (Homo sapiens, UniProt P50897)
Transmembrane protease serine 6: Transmembrane protease serine 6 (Homo sapiens, UniProt Q8IU80)

C=C[C@H]1C[N@@]2CC[C@H]1C[C@H]2[C@H](O)c1ccnc2ccc(OC)cc12 — inhibition (Palmitoyl-protein thioesterase 1; enzyme activity, inhibitor; 125 µM): 18.6%
Cc1ccc2c(-c3cc4c(CN5CCN(Cc6ccccn6)CC5)cnc(C)c4o3)cc(=O)oc2c1 — inhibition (Epidermal growth factor receptor (EGFR, Homo sapiens, UniProt P00533, L858R/T790M); enzyme activity, inhibitor, ADP detection; 1 µM): 65 to 75%
Cc1cc([C@@H](C)Nc2ccccc2C(=O)O)c2nc(N3CCC(F)(F)CC3)c(C#N)c(=O)n2c1 — remaining binding (SRSF protein kinase 3 (SRPK3, Homo sapiens, UniProt Q9UPE1); binding, competition with immobilised ligand; 1 µM): 77%
C=CCCCCCC(C)(NC(=O)[C@H](Cc1cscn1)NC(=O)CCc1ccccc1)C(=O)N[C@@H](CCCNC(=N)N)C(=O)c1nc2ccccc2s1 (stereo partly drawn) — remaining activity (Transmembrane protease serine 6; enzyme activity, inhibitor; 0.1 µM): 101%
COc1cc(-c2cncc3c2CN(C)Cc2cc(N4CCNCC4)ccc2-3)cc(OC)c1OC — remaining activity (Protein kinase C delta type (PRKCD, Homo sapiens, UniProt Q05655); enzyme activity, inhibitor; 1 µM): 104%
C=CC(=O)N1CCC(COCC(=O)N2CCN(c3nc(-c4cnc(N)nc4C(F)F)nc(N4CCOC[C@@H]4C)n3)CC2)CC1 — remaining binding (Mitogen-activated protein kinase 4 (MAPK4, Homo sapiens, UniProt P31152); binding, competition with immobilised ligand; 1 µM): 100%
O=C1OCCN1/N=C/c1ccc([N+](=O)[O-])o1 — inhibition (Palmitoyl-protein thioesterase 1; enzyme activity, inhibitor; 125 µM): 29%
N=C(N)NCCC[C@H](NC(=O)[C@H](CC1CCCCC1)NC(=O)[C@H](Cc1cscn1)NC(=O)CCc1ccccc1)C(=O)c1nc2ccccc2s1 — remaining activity (Transmembrane protease serine 6; enzyme activity, inhibitor; 0.1 µM): 6%
c1coc(CNc2ncnc3[nH]cnc23)c1 — inhibition (Palmitoyl-protein thioesterase 1; enzyme activity, inhibitor; 125 µM): 8.93%
N=C(N)NCCC[C@H](NC(=O)[C@H](CC12CC3CC(CC(C3)C1)C2)NC(=O)[C@H](Cc1cscn1)NC(=O)CCc1ccccc1)C(=O)c1nc2ccccc2s1 — remaining activity (Transmembrane protease serine 6; enzyme activity, inhibitor; 0.1 µM): 95%
CC(C)C[C@@H](C(=O)N[C@H](C(=O)OC1CCCC1)c1ccccc1)[C@H](O)C(=O)NO — inhibition (Palmitoyl-protein thioesterase 1; enzyme activity, inhibitor; 625 µM): 8.02%
N=C(N)NCCC[C@H](NC(=O)[C@H](Cc1ccc(C(=O)c2ccccc2)cc1)NC(=O)[C@H](Cc1cscn1)NC(=O)CCc1ccccc1)C(=O)c1nc2ccccc2s1 — remaining activity (Transmembrane protease serine 6; enzyme activity, inhibitor; 0.1 µM): 78%
O=C1C=C2CC3(O)COc4cc(O)ccc4C3=C2C=C1O (stereo not drawn) — inhibition (Palmitoyl-protein thioesterase 1; enzyme activity, inhibitor; 625 µM): 29.3%
N=C(N)NCCC[C@H](NC(=O)C1(NC(=O)[C@H](Cc2cscn2)NC(=O)CCc2ccccc2)CC1)C(=O)c1nc2ccccc2s1 — remaining activity (Transmembrane protease serine 6; enzyme activity, inhibitor; 0.1 µM): 60%
CNc1ncc2c(/C=C/C(=O)N3CCC(OC)CC3)nn(Cc3cccc(C(F)(F)F)c3)c2n1 — remaining activity (Cyclin-dependent kinase 6, with cyclin D2 (CDK6, Homo sapiens, UniProt Q00534); enzyme activity, inhibitor, radiometric; 1 µM): 92%
